Bioassay records as filed in PubChem BioAssay.
IDH1 mut inh: IDH1 R132H (human) inhibition; inhibition, % at 10 µM; IDH1 R132H reductase, diaphorase/resazurin fluorescence, 60 min; 70,000 compounds, 0.18% hits; in the data active = inhibition above about 34%;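 also: 0% = DMSO and 100% = no enzyme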
Pf Dd2 growth: blocks growth of Plasmodium falciparum Dd2 parasites. P. falciparum Dd2 growth, SYBR Green, 72 h; stronger effect = lower value. 94,000 compounds, 2.3% hits. activity change, % at 10 µM; in the data active = activity change below about -80%
GASC1 inh: inhibitors of human demethylase GASC-1 KDM4C | inhibition, % at 12.5 µM | GST-KDM4C 2-372, H3K9me3 peptide, LANCE TR-FRET | 96,000 compounds, 0.15% hits;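 active = mean replicate inhibition above about 25%, with at least 55% of replicates also reaching it, limit read from the data, passing the limit was not always enough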
Target sequence (Q9H3R0 2-372 limits assumed): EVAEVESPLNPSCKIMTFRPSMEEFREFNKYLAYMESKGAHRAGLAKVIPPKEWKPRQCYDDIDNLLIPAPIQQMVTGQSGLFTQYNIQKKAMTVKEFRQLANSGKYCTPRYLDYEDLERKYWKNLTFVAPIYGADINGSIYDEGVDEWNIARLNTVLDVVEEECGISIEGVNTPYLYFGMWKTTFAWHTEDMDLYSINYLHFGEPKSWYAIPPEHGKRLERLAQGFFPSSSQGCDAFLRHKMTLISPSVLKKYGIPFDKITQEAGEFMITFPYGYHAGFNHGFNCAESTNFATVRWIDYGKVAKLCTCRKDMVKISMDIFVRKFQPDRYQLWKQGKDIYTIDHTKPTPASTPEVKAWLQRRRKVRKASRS
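Test system: N-terminal GST-fused human GASC-1 (KDM4C) fragment, residues 2-372; quantity: GASC-1 enzyme at 10 nM final in reaction; dosing: single dose; schedule: 30 min demethylation and 1 h detection at room temperature; signal: LANCE TR-FRET, excitation 340 nm, emissions 618 and 671 nm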
Tcruzi prolif: blocks T. cruzi growth in NIH3T3 culture | T. cruzi beta-gal in NIH3T3, GalScreen luminescence, 90 h | inhibition, % at 8.34 µM | 77,000 compounds, 5.9% hits | AID 624255;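 active = mean inhibition above about 93%, with at least 55% of replicates each passing it, limit read from the data, passing the limit was not always enough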
Starred values were filed as active, the others as inactive; nt = not tested or not shown; ! = not active in a repeat. A selection: hits, their analogues and other compounds. The true share with any hit is near 5.8%.

SMILES | IDH1 mut inh | Pf Dd2 growth | GASC1 inh | Tcruzi prolif
CCCC#Cc1ccc2c(c1)O[C@H](CN(C)C(=O)Nc1ccc(OC)cc1)[C@H](C)CN([C@H](C)CO)S2(=O)=O | -3 | -87* | 0 | 83
O=C(NCCCN1CCOCC1)[C@H]1[C@H](CO)[C@H]2Cn3c(ccc(C4=CCCCC4)c3=O)[C@@H]1N2 | nt | nt | -3 | 33
COCc1cn([C@@H]2C[C@@H]3O[C@H](CO)CC[C@@H]3O[C@@H]2CCc2ccc(-c3ccc(OC)cc3)cc2)nn1 | nt | -94* | nt | nt
C[C@@H]1CN([C@@H](C)CO)C(=O)c2cc(NC(=O)c3ccccc3)ccc2O[C@@H](C)CCCCO[C@@H]1CN(C)C(=O)Nc1cccc2ccccc12 | 1 | -87* | -2 | 63
C[C@@H]1CN([C@@H](C)CO)C(=O)c2cccc(NC(=O)C3CCCCC3)c2O[C@H]1CN(C)Cc1ccc(C(=O)Nc2ccccc2N)cc1 | 0 | -87* | -3 | 72
COc1ccc(S(=O)(=O)N(C)C[C@@H]2OCCCC[C@H](C)Oc3ccc(NC(=O)Nc4ccc(C(F)(F)F)cc4)cc3C(=O)N([C@H](C)CO)C[C@H]2C)cc1 | nt | -83* | nt | 79
Cc1c(NC(=O)CN(c2cccc(Cl)c2Cl)S(C)(=O)=O)cccc1[N+](=O)[O-] | 0 | nt | nt | nt
OC[C@@H]1[C@H](c2ccccc2)C2(CN(Cc3ccccc3)C2)N1Cc1ccncc1 | nt | -53 | 2 | nt
C[C@@H]1CN([C@@H](C)CO)C(=O)c2cc(-c3ccc(C#N)cc3)cnc2O[C@@H]1CN(C)C(=O)Nc1ccccc1 | 6 | 43 | 33* | 55
C[C@@H]1CN([C@H](C)CO)C(=O)c2c(c3ccccc3n2C)-c2ccccc2CO[C@@H]1CN(C)C(=O)Nc1ccc(-c2ccccc2)cc1 | nt | -83* | -5 | nt
N#C[C@@H]1[C@H](c2ccc(C#Cc3ccc(F)cc3)cc2)[C@@H](CO)N1C(=O)C1CCCC1 | nt | -57 | -3 | 88
O=C(CCCCCCC(=O)Nc1ccccc1O)N/N=C/c1ccc(F)c(Oc2ccccc2)c1 | 0 | nt | nt | nt
C[C@@H]1CN([C@@H](C)CO)S(=O)(=O)c2ccc(-c3ccncc3)cc2O[C@@H]1CN(C)C(=O)CC1CC1 | 7 | 3 | 2 | 85
Cc1noc(C)c1S(=O)(=O)Nc1ccc2c(c1)C(=O)N([C@H](C)CO)C[C@H](C)[C@H](CN(C)Cc1ccc(C(=O)Nc3ccccc3N)cc1)OCCCC[C@@H](C)O2 | nt | -86* | 21 | nt
C[C@H](O)C#Cc1cnc2c(c1)C(=O)N([C@@H](C)CO)C[C@@H](C)[C@@H](CN(C)C(=O)Cc1ccncc1)O2 | 1 | -95* | 0 | nt
C[C@@H]1CN([C@@H](C)CO)C(=O)c2cc(NC(=O)C3CCCCC3)ccc2O[C@@H](C)CCCCO[C@@H]1CN(C)C(=O)Nc1cccc2ccccc12 | nt | -89* | -3 | 55
C[C@@H]1CN([C@H](C)CO)S(=O)(=O)c2ccc(C#CC3CCCCC3)cc2O[C@@H]1CN(C)C | 0 | -81* | -1 | 51
CC=Cc1ccc2n(c1=O)C[C@H]1[C@H](CO)[C@@H](C(=O)Nc3ccc(-c4ccccc4)cc3)N(C)[C@@H]21 (mixture of isomers) | nt | nt | 1 | 90
O=C(CSc1nc2cc(Cl)ccc2s1)Nc1ccc(I)cc1 | 1 | nt | nt | nt
COc1ccc(-c2nn(C)c(=O)c3ccccc23)cc1CNC(=O)c1ccc([N+](=O)[O-])cc1 | 1 | nt | nt | nt
CO[C@@H]1CN(C)C(=O)c2ccc(NC(=O)C3CCC3)cc2OC[C@@H](C)N(CC2CCCCC2)C[C@H]1C | nt | -83* | 2 | nt
CC(C)C#Cc1ccc2c(c1)O[C@@H](CN(C)C(=O)c1ccccc1)[C@H](C)CN([C@@H](C)CO)S2(=O)=O | -1 | -67 | -1 | 92
O=C(O)CCCCCCC(=O)N/N=C/c1cc(O)ccc1Br | 2 | nt | nt | nt
COc1ccc(S(=O)(=O)N(C)C[C@H]2Oc3c(NC(=O)Nc4ccc5c(c4)OCO5)cccc3C(=O)N([C@@H](C)CO)C[C@H]2C)cc1 | nt | -86* | 0 | 1
COc1ccccc1S(=O)(=O)N1CC[C@@H]2[C@@H](CO)N(C)c3ccc(-c4ccc(C#N)cc4)cc3[C@@H]21 | nt | -19 | -9 | 23
SMILES | IDH1 mut inh | Pf Dd2 growth | GASC1 inh | Tcruzi prolif
C[C@@H]1CN([C@@H](C)CO)C(=O)c2c(c3ccccc3n2C)-c2ccccc2CO[C@@H]1CN(C)Cc1cccc(F)c1 | nt | -86* | -2 | nt
O=C(CCCCCCC(=O)N/N=C/c1cc(O)ccc1[N+](=O)[O-])NO | 0 | nt | nt | nt
Cc1c(Cl)cccc1NC(=O)COc1ccc(C(=O)Nc2cccc(C(F)(F)F)c2)cc1 | 0 | nt | nt | nt
CS(=O)(=O)N(CC(=O)Nc1ccc2c(c1)OCCO2)c1cc(Cl)c(Cl)cc1Cl | 0 | nt | nt | nt
C[C@@H]1CN([C@@H](C)CO)C(=O)c2cc(NC(=O)CCC(F)(F)F)ccc2O[C@@H](C)CCCCO[C@@H]1CN(C)C(=O)Nc1cccc2ccccc12 | 0 | -89* | -2 | 44
Cc1ccc(S(=O)(=O)N(C)C[C@@H]2Oc3c(NC(=O)c4nc5ccccc5s4)cccc3C(=O)N([C@@H](C)CO)C[C@H]2C)cc1 | 1 | -85* | 2 | 68
C[C@H](CO)N1C[C@H](C)[C@H](CN(C)Cc2ccc(C(F)(F)F)cc2)OCCCC[C@H](C)Oc2ccc(NC(=O)Nc3cccc4ccccc34)cc2C1=O | nt | 26 | -2 | 126
C[C@@H]1CN([C@H](C)CO)C(=O)c2cccc(NC(=O)Nc3ccccc3)c2O[C@@H]1CN(C)C(=O)Nc1ccccc1 | nt | -41 | 0 | 64
O=S(=O)(Nc1nccs1)c1ccc(NS(=O)(=O)c2cc(Cl)ccc2Cl)cc1 | 39* | nt | nt | nt
CC(Oc1ccc(Br)cc1)C(=O)NCc1ccco1 (stereo unspecified) | 2 | nt | nt | nt
CCCN(C)C[C@H]1Oc2cc(C#CC3CCCC3)ccc2S(=O)(=O)N([C@H](C)CO)C[C@H]1C | 0 | -84* | 4 | 75
C[C@@H]1CCCCO[C@H](CN(C)C(=O)Nc2ccc(C(F)(F)F)cc2)[C@@H](C)CN([C@@H](C)CO)C(=O)c2cc(NS(=O)(=O)c3ccc(Cl)cc3)ccc2O1 | 0 | -84* | 0 | 81
C[C@@H]1CN([C@@H](C)CO)C(=O)c2cc(NC(=O)c3ccccc3)ccc2O[C@@H](C)CCCCO[C@H]1CN(C)Cc1ccc(C(F)(F)F)cc1 | -1 | -84* | -1 | 69
CCCNC(=O)N1CCC2(CC1)CN(Cc1ccc(F)cc1)[C@@H](CO)c1[nH]c3cc(OC)ccc3c12 | nt | -88* | -2 | nt
COc1ccc(S(=O)(=O)N(C)C[C@H]2OCCCC[C@H](C)Oc3ccc(NC(=O)CCCN(C)C)cc3C(=O)N([C@H](C)CO)C[C@H]2C)cc1 | nt | -3 | 45* | 54
C[C@H](CO)N1C[C@H](C)[C@H](CN(C)CC2CC2)Oc2ccc(NC(=O)Nc3ccc(C(F)(F)F)cc3)cc2CC1=O | nt | -76 | -1 | 29
